Most compounds without a hit are left out; they make up all but 3.1% or so of the library.
KCNQ1 act = human KCNQ1 channel potentiation or activation. P51787. CHO-K1 KCNQ1, thallium flux FluxOR fluorescence; stronger effect = higher value. B-score at 10 µM. 0.35% of 310,000 active;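 active means fluorescence ratio B-score, a plate-corrected score, at least three library SD, with initial intensity B-score within 5 SD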
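Doses: Single concentration per compound, DMSO matched to controls | Test system: KCNQ1-transfected CHO-K1 cells | Timing: 90 min dye loading and 20 min compound exposure, both at room temperature | Measured by: Kinetic FluxOR thallium fluorescence, 10-s 1-Hz baseline, 110-s post-stimulus read | Medium: Assay buffer with matched DMSO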
KCNQ1 block = blocks the human KCNQ1 potassium channel; P51787; CHO-K1 KCNQ1, FluxOR thallium flux fluorescence; stronger effect = higher value; B-score at 10 µM; 1.3% of 310,000 active; AID 2642;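 active means compounds whose thallium flux B-score, printed positive for inhibition, exceeds three library SD while starting fluorescence stays within three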;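 further: channel opened by potassium depolarization with thallium stimulus after 20 min compound exposure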
KCNK3 block = human KCNK3 channel inhibition, primary screen | B-score at 10 µM | 0.84% of 340,000 active | CHO-KCNK3 thallium flux, FluxOR fluorescence; stronger effect = lower value | O14649;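 active means B-score under library mean minus 4 SD, starting fluorescence ratio at most library mean plus 5 SD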;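 further: more negative B-score means stronger inhibition of thallium flux through KCNK3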
hERG rescue = hERG (human) protection from proarrhythmic block; Q12809; CHO-hERG, FluxOR thallium flux, dofetilide IC70 present; activation (rescue from dofetilide block), less the hit threshold, % at 10 µM; 0.51% of 310,000 active; AID 1511;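 active means activation above the mean of controls blocked by dofetilide plus 5 SD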;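 further: thallium influx through hERG after potassium depolarization seen as dye fluorescence rise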
KCNK9 inh = blocks the human KCNK9 two-pore domain potassium channel; HEK293 KCNK9, FluxOR thallium flux fluorescence; stronger effect = lower value; B-score at 10 µM; 1.2% of 310,000 active; AID 488922;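 active means ratio B-score over 3 SD below the library mean, with starting fluorescence within 5 SD of its mean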;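 further: negative B-score means less thallium flux so channel inhibition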
KCNQ1 block val = confirmation of human KCNQ1 potassium channel inhibitors; shares compounds with KCNQ1 block; KCNQ1 cell line, FluxOR thallium flux fluorescence; inhibition, % at 10 µM; 93% of 1,600 active; AID 588353;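 active means primary screen active, with duplicate mean exceeding buffer control mean plus 3 SD of buffer wells, cut at about 28% in these data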
CHO Tl flux = activity in parental CHO cells lacking KCNQ1; shares compounds with KCNQ1 block; parental CHO-K1, FluxOR thallium flux fluorescence ratio; stronger effect = lower value; zero means no signal rise above baseline; fluorescence ratio (Tl flux) at 10 µM; 21% of 1,600 active;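 active means mean of duplicate thallium-flux fluorescence ratios in parental host cells more than 5 SD below the buffer control mean, cut at about 0.38 in these data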;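 further: ratio is peak minus minimum fluorescence divided by baseline fluorescence; actives read low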
KCNQ1 APC inh = blocks human KCNQ1 current in automated patch clamp. shares compounds with KCNQ1 block. calls only at 10 µM. KCNQ1-CHO cells. 20% of 490 active;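 active means KCNQ1 current drop exceeding 3 SD of negative control wells, seen in both duplicate runs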;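 further: steady state current during a 2 s step from -80 to +40 mV; negative values mean current inhibition and positive values mean potentiation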
KCNQ2 spec = selectivity of KCNQ1 inhibitors: inhibition of rat KCNQ2 channel | shares compounds with KCNQ1 block | KCNQ2 cells, FluxOR thallium flux fluorescence | inhibition, % at 10 µM | 71% of 1,600 active | AID 651746;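 active means mean percent inhibition of the KCNQ2 thallium signal more than 5 SD above the buffer-only control wells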;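 further: KCNQ2 expressed in CHO cells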
KCNQ1-KCNE1 inh = selectivity of KCNQ1 inhibitors: inhibition of human KCNQ1/KCNE1 channel. inhibition, % at 10 µM. 77% of 1,600 active. KCNQ1/KCNE1 cells, FluxOR thallium flux fluorescence. shares compounds with KCNQ1 block;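 active means mean percent inhibition of duplicate wells above the buffer-only control mean plus 3 SD of those controls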
Target sequence (P51787 whole entry, looked up): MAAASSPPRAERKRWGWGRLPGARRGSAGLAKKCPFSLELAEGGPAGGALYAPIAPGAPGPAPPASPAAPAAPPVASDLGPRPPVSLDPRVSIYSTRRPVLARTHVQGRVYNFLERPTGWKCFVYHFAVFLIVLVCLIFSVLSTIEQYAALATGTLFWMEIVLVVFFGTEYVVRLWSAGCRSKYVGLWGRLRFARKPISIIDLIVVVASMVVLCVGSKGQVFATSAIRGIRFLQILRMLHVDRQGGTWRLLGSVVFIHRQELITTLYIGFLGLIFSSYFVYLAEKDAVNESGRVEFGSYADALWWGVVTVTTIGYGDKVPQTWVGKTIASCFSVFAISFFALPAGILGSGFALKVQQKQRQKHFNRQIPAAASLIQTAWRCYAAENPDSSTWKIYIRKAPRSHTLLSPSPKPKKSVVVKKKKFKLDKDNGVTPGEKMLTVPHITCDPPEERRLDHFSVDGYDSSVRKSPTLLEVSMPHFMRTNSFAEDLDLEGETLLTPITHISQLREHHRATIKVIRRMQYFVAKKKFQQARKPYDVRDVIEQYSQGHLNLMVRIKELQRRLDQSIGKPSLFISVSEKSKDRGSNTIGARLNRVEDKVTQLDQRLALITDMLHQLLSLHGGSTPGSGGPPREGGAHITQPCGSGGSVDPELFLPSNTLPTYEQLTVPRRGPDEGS
Large screens that a line does not name were inactive (follow-up assays come after a bar, where shown).

CSc1ccc(S(=O)(=O)N2c3ccccc3CC2C)cc1 (centres undefined)	KCNQ1 block 6 | KCNQ1 block val 104.5 | CHO Tl flux inactive | KCNQ1 APC inh active | KCNQ2 spec 99.0% | KCNQ1-KCNE1 inh 142.0%
CCOc1ccc(NC(=O)[C@@H]2CCC(=O)N2C2OC(=O)c3ccccc32)cc1 (some centres undefined)	none
Cc1ccc(N(CCCCN2C(=O)c3ccccc3C2=O)C(=O)c2ccc(Cl)s2)cc1	KCNQ1 block 9 | KCNQ1 block val 78.0 | CHO Tl flux inactive | KCNQ2 spec 70.7% | KCNQ1-KCNE1 inh 33.5%
Cn1c(=O)c(C(=O)c2ccc(S(C)(=O)=O)c(Cl)c2Cl)c(O)c2ccccc21	none
CCCCNC(=O)c1nn2c(C(F)(F)F)cc(-c3ccc(OC)cc3)nc2c1Br	none
CC(C)(C)c1ccc(C2=CSC3=NCCN23)cc1	KCNQ1 block 7 | KCNQ1 block val 43.0 | CHO Tl flux inactive | KCNQ2 spec inactive | KCNQ1-KCNE1 inh 46.5%
Cc1ncc(CN2CCCC(C(=O)Nc3ccc(-c4cccc(F)c4)cc3)C2)n1C (centres undefined)	none
O=C1c2ccccc2C(=O)N1CSc1nnc2c3ccccc3n(CCc3ccccc3)c2n1	KCNQ1 block 6 | KCNQ1 block val 42.5 | CHO Tl flux inactive | KCNQ2 spec 77.7% | KCNQ1-KCNE1 inh inactive
O=C1CSC(c2cn(-c3ccccc3)nc2-c2ccccc2)N1Cc1ccco1 (centres undefined)	KCNQ1 block 10 | KCNQ1 block val 134.0 | CHO Tl flux inactive | KCNQ1 APC inh inactive | KCNQ2 spec 107.7% | KCNQ1-KCNE1 inh 189.0%
CCn1cnc2c1c(=O)n(CC(=O)NCC(C)C)c(=O)n2Cc1ccccc1	none
Nc1ncc(Br)cc1S(=O)(=O)Nc1cc(C(F)(F)F)cc(C(F)(F)F)c1	KCNQ1 block 10 | KCNQ1 block val 107.5 | CHO Tl flux inactive | KCNQ2 spec inactive | KCNQ1-KCNE1 inh inactive
Cc1cc(-c2ccc(C)c(S(=O)(=O)N3CCN(c4ccc([N+](=O)[O-])cc4)CC3)c2)on1	none
Cc1ccc(O)c(-c2cc3ccccc3[nH]2)c1	KCNQ1 block 10 | KCNQ1 block val 131.5 | CHO Tl flux inactive | KCNQ2 spec inactive | KCNQ1-KCNE1 inh 165.5%
COc1cccc(-c2nc(N3CCN(C)CC3)c3ccccc3n2)c1O	none
Cc1ccc(OC(C)C(=O)OCC(=O)Nc2sccc2C(N)=O)cc1 (centres undefined)	none (no result: KCNQ1 act, KCNQ1 block, hERG rescue, KCNK9 inh)
O=C(Cn1cc(Cl)c([N+](=O)[O-])n1)NCCC1=CCCCC1	none
CCn1ncc(S(=O)(=O)NCc2ccccc2Cl)c1C	none
N#C/C(=C\c1ccc(N2CCOCC2)o1)c1nc2ccccc2[nH]1	none (no result: KCNQ1 act, KCNQ1 block, hERG rescue, KCNK9 inh)
COc1ccc(C2=C(CN(C)C)C(c3ccccc3)c3ccccc3O2)cc1 (centres undefined)	none
CCCc1c(-c2ccc(O)cc2)nn(-c2ccc(O)cc2)c1-c1ccc(O)cc1	KCNQ1 block 13, KCNK3 block -8.97 | KCNQ1 block val 146.5 | CHO Tl flux 0.254 | KCNQ2 spec inactive | KCNQ1-KCNE1 inh active
CCOC(=O)C1(CCOc2ccccc2)CCN(Cc2ccncc2)CC1	none
CCCc1cc(=O)oc2c(C)c(OCC(=O)NC3CCN(Cc4ccccc4)CC3)ccc12	none
